From ChEMBL document CHEMBL1154760, “Optimization of a pipemidic acid autotaxin inhibitor” (J Med Chem, 2010)
Active and inactive are the calls of the source. The rule behind the calls is not given here.

Tests used:
[1] = biological target: T1, Ectonucleotide pyrophosphatase/phosphodiesterase family member 7 (Homo sapiens) (UniProt Q6UWV6); assay: Inhibition of NPP7 expressed in HEK293 cells assessed as para-nitrophenylphosphoryl choline hydrolysis; assay type: cell-based
T1 sequence (whole entry): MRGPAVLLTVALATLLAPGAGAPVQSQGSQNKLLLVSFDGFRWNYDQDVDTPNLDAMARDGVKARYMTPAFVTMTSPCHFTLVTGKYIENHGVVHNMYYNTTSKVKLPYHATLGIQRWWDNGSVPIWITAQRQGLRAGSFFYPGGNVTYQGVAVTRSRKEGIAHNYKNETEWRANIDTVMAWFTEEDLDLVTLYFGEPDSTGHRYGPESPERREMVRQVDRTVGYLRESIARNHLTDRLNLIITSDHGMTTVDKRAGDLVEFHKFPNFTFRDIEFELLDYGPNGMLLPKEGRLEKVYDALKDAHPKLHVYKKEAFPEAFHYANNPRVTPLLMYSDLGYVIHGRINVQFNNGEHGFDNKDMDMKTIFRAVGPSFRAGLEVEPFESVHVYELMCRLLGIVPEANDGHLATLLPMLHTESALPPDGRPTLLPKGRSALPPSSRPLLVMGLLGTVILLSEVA
Outline: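 NPP7 from concentrated conditioned medium of transfected HEK293 cells (human NPP7). Inhibitor at 10 μM in 1% DMSO. Substrate pNPPC at […] in 50 mM Tris-HCl pH 8.5 with 150 mM NaCl and 10 mM taurocholic acid, no EDTA, 37 °C. Absorbance taken at 1 h, vehicle-normalized after blank. Mean ± SD of ≥3 wells.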

[2] = biological target: T2, Glycerophosphocholine cholinephosphodiesterase ENPP6 (Homo sapiens) (UniProt Q6UWR7); assay: Inhibition of NPP6 expressed in HEK293 cells assessed as para-nitrophenylphosphoryl choline hydrolysis; assay type: cell-based
T2 sequence (whole entry): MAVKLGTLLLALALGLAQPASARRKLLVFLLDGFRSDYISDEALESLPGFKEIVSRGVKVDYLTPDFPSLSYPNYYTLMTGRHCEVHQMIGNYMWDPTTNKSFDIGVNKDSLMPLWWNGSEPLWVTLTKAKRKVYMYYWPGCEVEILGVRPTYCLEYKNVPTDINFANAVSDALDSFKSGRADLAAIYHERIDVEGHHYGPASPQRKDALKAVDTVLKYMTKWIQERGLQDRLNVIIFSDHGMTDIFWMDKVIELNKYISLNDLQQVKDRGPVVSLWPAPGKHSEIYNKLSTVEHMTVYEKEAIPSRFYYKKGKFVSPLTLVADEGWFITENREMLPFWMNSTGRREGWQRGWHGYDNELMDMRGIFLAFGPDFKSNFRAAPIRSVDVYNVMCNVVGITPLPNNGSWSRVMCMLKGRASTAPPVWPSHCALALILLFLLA
Outline: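 NPP6 from conditioned medium of HEK293 cells transiently transfected with human NPP6. Inhibitor at 10 μM in 1% DMSO. Substrate pNPPC at 10 mM in 100 mM Tris-HCl pH 9.0 with 500 mM NaCl and 0.05% Triton X-100, 37 °C. Absorbance read at 1 h, normalized to vehicle after cell-free-medium blank. Mean ± SD of ≥3 wells.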

[3] = biological target: T3, Autotaxin (Homo sapiens, UniProt Q13822); assay: Competitive inhibition of human autotaxin at free state isolated from MDA-MB-231 cells assessed as blockade of FS3 substrate hydrolysis by FRET assay; assay type: cell-based
[4] = biological target: T3, Autotaxin; assay: Noncompetitive type inhibition of human autotaxin at free state isolated from MDA-MB-231 cells assessed as blockade of FS3 substrate hydrolysis by FRET assay; assay type: cell-based
[5] = biological target: T3, Autotaxin; assay: Noncompetitive type inhibition of human autotaxin at enzyme-substrate complex isolated from […] assessed as blockade of FS3 substrate hydrolysis by FRET assay
Outline: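 ATX source: ~10× concentrated serum-free conditioned medium from MDA-MB-435 cells, buffer-exchanged into 50 mM Tris pH 7.4 with 20% ethylene glycol. FS-3 300 nM–20 μM with three inhibitor levels, including zero. Buffer: 50 mM Tris pH 8.0, 140 mM NaCl, 5 mM KCl, 1 mM CaCl2/MgCl2, 30 μM stripped BSA. Run at 37 °C, ex485/em528. Ki′ from simultaneous nonlinear fit to four inhibition models; lowest residual error chosen.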

| Activity [1] | Activity [2] | Ki [3] [µM] | Ki [4] [µM] | Ki [5] [µM] | SMILES |
| --- | --- | --- | --- | --- | --- |
| inactive | inactive |  |  |  | CCn1cc(C(=O)O)c(=O)c2cnc(N3CCN(C(=S)Nc4ccc(C)cc4)CC3)nc21 |
| inactive | inactive | 4 |  |  | CCn1cc(C(=O)O)c(=O)c2cnc(N3CCN(C(=S)Nc4cc(C(F)(F)F)cc(C(F)(F)F)c4)CC3)nc21 |
| inactive | inactive | 4.5 |  |  | CCn1cc(C(=O)O)c(=O)c2cnc(N3CCN(C(=S)Nc4cccc(C)c4)CC3)nc21 |
| inactive | inactive |  |  |  | CCn1cc(C(=O)O)c(=O)c2cnc(N3CCN(C(=S)Nc4cccc(I)c4)CC3)nc21 |
| inactive | inactive | 4.2 |  |  | CCn1cc(C(=O)O)c(=O)c2cnc(N3CCN(C(=S)Nc4cc(C)cc(C)c4)CC3)nc21 |

The remaining lines, values behind:

| SMILES | Activity [1] | Activity [2] | Ki [3] [µM] | Ki [4] [µM] | Ki [5] [µM] |
| --- | --- | --- | --- | --- | --- |
| CCn1cc(C(=O)O)c(=O)c2cnc(N3CCN(C(=S)Nc4ccc(Cl)cc4)CC3)nc21 | inactive | inactive | 5.7 |  |  |
| CCn1cc(C(=O)O)c(=O)c2cnc(N3CCN(C(=S)Nc4cccc(OC)c4)CC3)nc21 | inactive | inactive |  |  |  |
| CCn1cc(C(=O)O)c(=O)c2cnc(N3CCN(C(=S)Nc4cccc(C(F)(F)F)c4)CC3)nc21 | inactive | inactive | 0.7 |  |  |
| CCn1cc(C(=O)O)c(=O)c2cnc(N3CCN(C(=S)Nc4ccc5nsnc5c4)CC3)nc21 | inactive | inactive | 7.1 |  |  |
| CCn1cc(C(=O)O)c(=O)c2cnc(N3CCN(C(=S)Nc4cc(Cl)ccc4Cl)CC3)nc21 | inactive | inactive |  |  |  |
| CCn1cc(C(=O)O)c(=O)c2cnc(N3CCN(C(=S)Nc4cccc(F)c4)CC3)nc21 | inactive | inactive |  |  |  |
| CCn1cc(C(=O)O)c(=O)c2cnc(N3CCN(C(=S)Nc4ccc(F)cc4)CC3)nc21 | inactive | inactive |  |  |  |
| CCCCCCCCc1ccc(CCC(N)(CO)CCCP(=O)(O)O)cc1 (centres undefined) |  |  |  | 0.2 |  |
| CCn1cc(C(=O)O)c(=O)c2cnc(N3CCN(C(=S)Nc4ccc(I)cc4)CC3)nc21 | inactive | inactive |  |  |  |
| CCn1cc(C(=O)O)c(=O)c2cnc(N3CCN(C(=S)Nc4ccc(C(F)(F)F)cc4)CC3)nc21 | inactive | inactive |  | 13.2 | 13.2 |
| CCn1cc(C(=O)O)c(=O)c2cnc(N3CCN(C(=S)Nc4cccc(Cl)c4)CC3)nc21 | inactive | inactive |  |  |  |
